ERa coact inh – ERα–SRC-1 coactivator interaction inhibitors, primary screen, biochemical, TR-FRET, ERα LBD, estradiol-bound; TR-FRET ER-alpha LBD / SRC-1 peptide; inhibition, % at 25.6 µM; 86,000 compounds, 1.7% hits; AID 629, 2007; in the data active means inhibition above about 50%;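 further: 0% = receptor plus peptide control and 100% = peptide only without receptor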
SF1 activator – activators of human SF-1, primary screen, cell-based, CHO-K1, Gal4-SF-1 LBD, luciferase luminescence; AID 522, 2006; CHO-K1 Gal4-SF-1 LBD luciferase reporter; % increase over DMSO SF-1-specific signal; activation, % at 10 µM; 65,000 compounds, 1.9% hits; Steroidogenic factor 1 (Homo sapiens), Q13285;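 active means activation above the mean activation of all tested compounds plus 3 SD, cut at about 50% in these data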
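Test system: CHO-K1 cells with Gal4–hSF-1 LBD chimera plus Gal4-driven luciferase; Input: 4,000 cells/well; Compound: 10 µM only; Times: 20 h compound treatment, 37 °C; Measured by: steady-glow luciferase luminescence, read after 15 min reagent incubation; Measure: percent activation versus DMSO; Control set: DMSO and mock-transfected background; Replicates: one test per compound.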
ERb coact inh – inhibitors of ERβ-SRC1 coactivator interaction, primary screen, biochemical, TR-FRET, ERβ LBD, SRC-1 peptide. inhibition, % at 25.6 µM. TR-FRET ER-beta LBD / SRC1-Cy5 peptide binding; receptor agonist-loaded with 1 µM estradiol. 86,000 compounds, 1.3% hits. Estrogen receptor beta (Homo sapiens), Q92731;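 active means compounds whose percent inhibition of the receptor-coactivator binding signal exceeds about 50% in the single-dose screen, limit read from the data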;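 further: 0% = receptor plus peptide wells without compound and 100% = peptide-only wells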
BAP1 block – inhibitors of BAP1 deubiquitinase, primary screen, biochemical, Ub-AMC fluorescence, kinetic; Ubiquitin carboxyl-terminal hydrolase BAP1 (Homo sapiens), Q92560; recombinant BAP1, Ub-AMC hydrolysis fluorescence kinetic; stronger effect = lower value; calls only at 20 µM; 72,000 compounds, 0.48% hits; AID 436, 2006;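 active means activity remaining at or below 50% of control, provided the compound also passes the data quality filters; inactive means the rest, including low values that fail the filters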;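 further: 100% = DMSO wells rate and 0% = substrate alone blank rate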
ERa coact pot – enhancers of ERα–SRC-1 coactivator binding, primary screen, biochemical, TR-FRET, ERα LBD, low estradiol; TR-FRET ERalpha-LBD/SRC-Cy5 coactivator binding, 2 h; 100 = basal binding, no effect; Estrogen receptor (Homo sapiens), P03372; coactivator binding (% of control), % at 25.6 µM; 86,000 compounds, 1.3% hits; AID 639, 2007; in the data active means activity above about 200%;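 further: binding measured in presence of low estradiol as agonist stimulus; 0% = peptide alone without receptor and 100% = receptor with peptide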
RORa activator – activators of orphan receptor RORA, primary screen, cell-based, luminescence; Nuclear receptor ROR-alpha (Homo sapiens), P35398; CHO-K1 Gal4-RORA LBD luciferase reporter; percent increase over mock-subtracted basal signal; activation, % at 10 µM; 65,000 compounds, 1.5% hits;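 active means activation above the mean of all tested compounds plus 3 SD, cut at about 49% in these data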;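 further: 0% = DMSO-treated RORA cells and 100% = added signal equal to DMSO minus mock-transfected cells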
Target sequence (P35398 whole entry, looked up, the tested form may be a part): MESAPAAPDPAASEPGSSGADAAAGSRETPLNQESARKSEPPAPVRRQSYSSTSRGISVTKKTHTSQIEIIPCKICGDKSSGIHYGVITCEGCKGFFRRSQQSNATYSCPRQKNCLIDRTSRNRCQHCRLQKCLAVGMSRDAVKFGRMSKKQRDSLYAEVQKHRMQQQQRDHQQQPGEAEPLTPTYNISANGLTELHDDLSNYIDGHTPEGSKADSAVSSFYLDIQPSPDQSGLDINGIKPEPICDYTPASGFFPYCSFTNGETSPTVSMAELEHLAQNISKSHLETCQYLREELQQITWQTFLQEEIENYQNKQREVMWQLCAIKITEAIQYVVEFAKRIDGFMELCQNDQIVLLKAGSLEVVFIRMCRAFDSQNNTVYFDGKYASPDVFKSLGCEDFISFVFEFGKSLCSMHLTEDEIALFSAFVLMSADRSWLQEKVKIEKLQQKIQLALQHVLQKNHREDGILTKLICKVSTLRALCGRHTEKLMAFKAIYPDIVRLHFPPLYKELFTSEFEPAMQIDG
Active calls of the source: *; [ ] = another dose, or the depositor's remark. This is a sample that favours compounds with a hit; in the whole collection about 5.1% have one here.

Results for CC(C)COC(=O)c1cc(-c2ccc(/C=N/n3cnnc3)o2)ccc1Cl ?
ERa coact inh: 3.1; SF1 activator: 3.7; ERb coact inh: 4.1; BAP1 block: inactive; ERa coact pot: 98.0; RORa activator: 18.0

How did CC1CCc2nc(NC(=O)Cc3cccs3)sc2C1 (configuration not stated) do in these assays?
ERa coact inh: -17.5; SF1 activator: 63.1*; ERb coact inh: 2.2; BAP1 block: inactive; ERa coact pot: 121.3; RORa activator: 35.4

How did O=C(c1ccc2nc(-c3ccco3)c(-c3ccco3)nc2c1)N1CCN(c2ncccn2)CC1 do in these assays?
ERa coact inh: 76.1*[fluorescence artefact?]; ERb coact inh: 86.1*[fluorescence artefact?]; ERa coact pot: 25.9

How did O=C(Nc1cccc2c1C(=O)c1ccccc1C2=O)c1ccc(S(=O)(=O)N2CCc3ccccc3C2)cc1 do in these assays?
BAP1 block: inactive

Results for Cc1nnc(SCC(=O)N2CC(=O)Nc3ccccc32)n1-c1ccccc1 ?
ERa coact inh: -3.0; SF1 activator: 1.5; ERb coact inh: 1.2; BAP1 block: inactive; ERa coact pot: 115.7; RORa activator: -0.6

How did Cc1cc(N)n2ncc(-c3cccc(Br)c3)c2n1 do in these assays?
ERa coact inh: 3.6; SF1 activator: 59.3*; ERb coact inh: -3.5; BAP1 block: inactive; ERa coact pot: 70.0; RORa activator: 43.6

What do the screens show for `CCC1Oc2nc(SC)nnc2-c2ccccc2N1C(=O)c1ccccc1` (configuration not stated)?
ERa coact inh: -6.3; SF1 activator: 49.7*; ERb coact inh: -2.9; BAP1 block: inactive; ERa coact pot: 92.0; RORa activator: 54.0*

How did CCOC(=O)c1[nH]c(C)c(/C(O)=C2\C(=O)C(=O)N(CCN(C)C)C2c2cccc(OC)c2OC)c1C (configuration not stated) do in these assays?
ERa coact inh: -2.2; SF1 activator: 0.7; ERb coact inh: -9.3; BAP1 block: inactive; ERa coact pot: 598.9*[fluorescence artefact?]; RORa activator: -10.7

Results for Cc1cccc(S(=O)(=O)c2c(N)n(Cc3ccco3)c3nc4ccccc4nc23)c1 ?
ERa coact inh: 47.0; SF1 activator: -15.1; ERb coact inh: 61.2*; BAP1 block: inactive; ERa coact pot: 88.2; RORa activator: -20.3

Results for O=C(CSc1ncn[nH]1)Nc1ccccc1C(=O)O ?
ERa coact inh: -0.4; SF1 activator: 1.3; ERb coact inh: -3.6; BAP1 block: inactive; ERa coact pot: 127.3; RORa activator: -7.7

Results for COc1cc(NC(=O)c2cccs2)c(C(=O)OCC(=O)NC(=O)NC(C)(C)C)cc1OC ?
ERa coact inh: 15.7; ERb coact inh: 75.3*; ERa coact pot: 100.7

How did COc1ccc(CNC(=O)c2nn3c(c2Br)NC(c2cccs2)CC3C(F)(F)F)cc1 (configuration not stated) do in these assays?
BAP1 block: inactive

How did COc1cc(CCC(=O)OCC(=O)Nc2ncc(Cl)cc2Cl)cc(OC)c1OC do in these assays?
ERa coact inh: 55.6*[fluorescence artefact?]; SF1 activator: -6.1; ERb coact inh: 58.7*; BAP1 block: inactive; ERa coact pot: 21.6; RORa activator: 5.9

How did Cc1ccc(Oc2cccc(N3C(=O)c4cccc([N+](=O)[O-])c4C3=O)c2)cc1C do in these assays?
BAP1 block: inactive

What do the screens show for `CCOc1ccccc1NC(=O)COc1cc(C)ccc1C(C)(C)C`?
BAP1 block: inactive

Results for C/C(N)=C(/C#N)C(=O)CSc1nnnn1-c1ccc(C)cc1 ?
ERa coact inh: 50.9*[fluorescence artefact?]; SF1 activator: 11.5; ERb coact inh: 63.9*; BAP1 block: inactive; ERa coact pot: 59.3; RORa activator: -14.4

Results for Cc1ccc(C(=O)Nc2ncc(C)s2)o1 ?
ERa coact inh: -5.5; ERb coact inh: -8.7; ERa coact pot: 117.7

Results for N#Cc1c(SCC(N)=O)nsc1SCc1ccccc1Cl ?
ERa coact inh: 10.9; SF1 activator: 4.7; ERb coact inh: 98.9*[fluorescence artefact?]; BAP1 block: inactive; ERa coact pot: 104.6; RORa activator: 13.0

Results for CCc1cccc(NC(=O)Cn2cc3c(n2)CCCC3)c1 ?
ERa coact inh: -3.6; SF1 activator: -9.7; ERb coact inh: -4.5; BAP1 block: inactive; ERa coact pot: 87.5; RORa activator: 13.6

Results for CC1C(O)=C(c2nc3ccccc3[nH]2)C(=N)N1c1ccccc1 (configuration not stated) ?
ERa coact inh: 9.4; SF1 activator: 54.3*; ERb coact inh: 3.9; BAP1 block: inactive; ERa coact pot: 87.5; RORa activator: 26.4

How did CCOc1ccc2nc(NC(=O)COC)sc2c1 do in these assays?
ERa coact inh: 1.6; SF1 activator: 14.8; ERb coact inh: 8.3; ERa coact pot: 102.4; RORa activator: 7.1

What do the screens show for `COCCN(CCOC)c1ncnc2c1cnn2-c1ccccc1`?
ERa coact inh: 16.8; SF1 activator: 18.6; ERb coact inh: 24.0; BAP1 block: inactive; ERa coact pot: 114.2; RORa activator: 26.4

What do the screens show for `CCn1c(=O)c2cc(C(=O)N3CCN(C(=O)c4ccco4)CC3)sc2c2ccccc21`?
ERa coact inh: 20.6; SF1 activator: -3.5; ERb coact inh: 4.5; BAP1 block: active; ERa coact pot: 102.2; RORa activator: 13.2

How did CCCCC1CCC(c2nc(-c3cccnc3)no2)CC1 (configuration not stated) do in these assays?
ERa coact inh: -3.4; SF1 activator: 17.7; ERb coact inh: -11.3; BAP1 block: inactive; ERa coact pot: 101.4; RORa activator: -1.8

Results for Cc1c(N=Cc2ccco2)c(=O)n(-c2ccccc2)n1C ?
ERa coact inh: 16.6; SF1 activator: 5.3; ERb coact inh: 23.7; BAP1 block: inactive; ERa coact pot: 98.0; RORa activator: -3.0

What do the screens show for `COCc1cc(=O)n2[nH]c(-c3ccccc3)cc2n1`?
ERa coact inh: 0.6; SF1 activator: 30.2; ERb coact inh: -3.9; BAP1 block: inactive; ERa coact pot: 112.7; RORa activator: 22.0

Results for O=C1Nc2ccc(I)cc2/C1=C/c1cc(Br)c(O)c(Br)c1 ?
BAP1 block: active

What do the screens show for `CC1(C)Cc2nc3sc4c(SCC(=O)NCc5ccco5)ncnc4c3cc2CO1`?
ERa coact inh: 25.5; SF1 activator: 81.0*; ERb coact inh: 39.6; BAP1 block: inactive; ERa coact pot: 289.0*[fluorescence artefact?]; RORa activator: 27.8

Results for CCOc1cc(N2CCOCC2)c(OCC)cc1NC(=O)COC(=O)c1cc(C)oc1C ?
ERa coact inh: 14.6; SF1 activator: -1.9; ERb coact inh: 16.7; BAP1 block: inactive; ERa coact pot: 114.6; RORa activator: -3.3

Assay outcomes: PubChem, several laboratories
